Results gathered from unrelated publications.
Each line is one published result; the experiments were not run side by side. pIC50: −log10 of the molar value.
Observed: tubulin polymerisation
Action: inhibitor

COc1cc2c(cc1OS(N)(=O)=O)CCN(Cc1cc(OC)c(OC)c(OC)c1)C2 — pIC50 (absorbance): < 4.70
CCCOc1ccc(N(C)c2cc(C)nc3ccc(Cl)cc23)cc1 — pIC50: 5.27
COc1ccc(C(=O)c2cc3c(-c4ccccc4)c(O)ccc3o2)cc1 — pIC50 (absorbance): 5.55
CCCOc1ccc(Nc2cc(C)nc3ccc(Cl)cc23)cc1 — pIC50: < 4.00
COc1ccc([S+]([O-])c2ccc(OC)c(OC)c2OC)cc1 (centres unmarked) — pIC50 (absorbance; pH 6.6): < 4.40
COc1cc2c(cc1O)CCN(Cc1cc(OC)c(OC)c(OC)c1)C2 — pIC50 (absorbance): < 4.70
COc1ccc(S(=O)(=O)c2ccccc2)c(OC)c1OC — pIC50 (absorbance; pH 6.6): < 4.40
COc1ccc(N(C)c2nc(C)nc3c2CCC3)cc1 — pIC50 (absorbance): 5.80
COc1ccc(/C=C\c2cc(OC)c(OC)c(OC)c2)cc1O — pIC50 (absorbance): 5.85
COc1ccc(Sc2ccccc2)c(OC)c1OC — pIC50 (absorbance; pH 6.6): < 4.40
COc1ccc(N(C)c2nc(C)nc3c2C[C@@H](C)C3)cc1 (racemic) — pIC50 (absorbance): 5.72
